One data set concerns Klebsiella pneumoniae. In words: Antibacterial activity against Klebsiella pneumoniae X26 assessed as growth inhibition. It is filed as functional.
Data set [1] is described as follows: Antibacterial activity against Salmonella heidelberg X514 assessed as growth inhibition. The class given is functional, Salmonella enterica subsp. enterica serovar Heidelberg. To be noted: Salmonella enterica.
A further data set concerns Shigella sp. In words: Antibacterial activity against Shigella sp. N9 assessed as growth inhibition. It is filed as functional.
Data set [2] can be described thus: Hydrolytic stability of the compound assessed as beta-lactum ring opening rate at pH 10 at 35 degC by UV method. It is filed as physicochemical. To be noted: buffer. A digest of the protocol:
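Pseudo-first-order rate constants for β-lactam ring opening, measured by UV at pH 10.0 and 35 °C and reported as k_obsd (s−1).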

A further data set has as its system Escherichia coli. The experiment in a line: Antibacterial activity against Escherichia coli N10 assessed as growth inhibition. It is filed as functional.
Another data set has as its system Klebsiella aerogenes. In words: Antibacterial activity against Enterobacter aerogenes X68 assessed as growth inhibition. The class given is functional.

Structures are written as SMILES. Values after ≈ are worked out from the molar mass of the structure shown.

Turning to `O=C(Cc1cccs1)N[C@@H]1C(=O)N2C(C(=O)O)=C(Cl)CS[C@H]12`, the MIC in the data set on Klebsiella pneumoniae is 0.8 mg/L (≈ 2.23 µM); in data set [1], 0.9 mg/L (≈ 2.51 µM); in the data set on Shigella sp. it was 17.5 mg/L (≈ 48.8 µM); in the data set with Escherichia coli, 21.2 mg/L (≈ 59.1 µM); in the data set on Klebsiella aerogenes, 0.9 mg/L (≈ 2.51 µM). For the same compound, the k obsd in data set [2] was 0.000131 s⁻¹.

As for `CC(=O)OCC1=C(C(=O)O)N2C(=O)[C@@H](NC(=O)Cc3cccs3)[C@H]2SC1` [CEPHALOTHIN], the MIC in the data set on Klebsiella pneumoniae is 1 mg/L (≈ 2.52 µM); in data set [1] it was 1 mg/L (≈ 2.52 µM); in the data set on Shigella sp., 14 mg/L (≈ 35.3 µM); with Escherichia coli, 15 mg/L (≈ 37.8 µM); in the data set with Klebsiella aerogenes, 3 mg/L (≈ 7.57 µM). Further, the k obsd in data set [2] was determined as 9.7e-05 s⁻¹.

On to `CC1=C(C(=O)O)N2C(=O)[C@@H](NC(=O)Cc3cccs3)[C@H]2SC1`, for which the MIC turned out to be 10 mg/L (≈ 29.5 µM) with Klebsiella pneumoniae; 29 mg/L (≈ 85.7 µM) in data set [1]; 120 mg/L (≈ 355 µM) in the data set with Shigella sp.; 116 mg/L (≈ 343 µM) in the data set with Escherichia coli; 30 mg/L (≈ 88.6 µM) in the data set with Klebsiella aerogenes. Moreover, in data set [2], the k obsd was determined as 1.07e-05 s⁻¹.

For `N[C@@H](C(=O)N[C@@H]1C(=O)N2C(C(=O)O)=C(Cl)CS[C@H]12)c1ccccc1` [CEFACLOR ANHYDROUS], the k obsd in data set [2] came to 0.000287 s⁻¹.

On to `O=C(COc1ccccc1)N[C@@H]1C(=O)N2C(C(=O)O)=C(Cl)CS[C@H]12`, for which, in data set [2], the k obsd is 0.000183 s⁻¹.

Broadly, the MIC is the lowest concentration found to suppress growth.
